Measured values as given in ChEMBL document CHEMBL3102834, “Discovery of 5-substituted pyrrolo[2,3-d]pyrimidine antifolates as dual-acting inhibitors of glycinamide ribonucleotide formyltransferase and 5-aminoimidazole-4-carboxamide ribonucleotide formyltransferase in de novo purine nucleotide biosynthesis: implications of inhibiting …” (J Med Chem, 2013).
Active and inactive are the calls of the source. No cut-off for these calls is given here.

Key:
[1] = target: T1, Reduced folate transporter (Homo sapiens) (UniProt P41440); assay: Inhibition of human RFC expressed in chinese hamster PC43-10 cells assessed as reduction of [3H]MTX uptake at 10 uM after 48 hrs by scintillation counting analysis relative to control; format: cell-based
T1 sequence (whole entry): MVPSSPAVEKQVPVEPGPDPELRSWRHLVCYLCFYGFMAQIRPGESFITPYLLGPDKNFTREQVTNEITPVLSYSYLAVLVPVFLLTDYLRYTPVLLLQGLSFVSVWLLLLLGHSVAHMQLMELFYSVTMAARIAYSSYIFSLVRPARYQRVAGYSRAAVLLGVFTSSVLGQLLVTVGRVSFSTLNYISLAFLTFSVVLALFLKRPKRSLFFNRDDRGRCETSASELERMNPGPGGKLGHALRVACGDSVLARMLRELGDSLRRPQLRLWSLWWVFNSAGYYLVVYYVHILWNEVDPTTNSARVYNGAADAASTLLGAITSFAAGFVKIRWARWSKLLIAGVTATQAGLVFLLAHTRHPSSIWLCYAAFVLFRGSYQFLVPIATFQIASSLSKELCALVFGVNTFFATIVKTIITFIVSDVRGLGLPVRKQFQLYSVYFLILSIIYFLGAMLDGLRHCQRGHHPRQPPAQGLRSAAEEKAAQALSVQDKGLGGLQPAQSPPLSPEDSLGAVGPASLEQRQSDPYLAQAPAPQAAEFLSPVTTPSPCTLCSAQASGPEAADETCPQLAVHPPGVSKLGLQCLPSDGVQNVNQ
In short: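 PC43-10 CHO cells expressing human RFC (~1.5 × 10^6) were seeded 48 h before assay. Uptake of 0.5 μM [3H]MTX was run in Hank's balanced salts for 2 min at 37 °C, with or without 10 μM unlabelled inhibitor, and stopped with ice-cold PBS. Cells were dissolved in 0.5 N NaOH, counted by scintillation and normalised to Folin-phenol protein (pmol/mg). RFC-null R2 cells gave baseline. Three experiments.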

KB [2] = assay: Cytotoxicity against human KB cells expressing human RFC/FRalpha/PCFT after 96 hrs by CellTitre-Blue fluorescence assay in presence of folic acid; format: functional, cell-based
In short: (§1)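 KB cells were grown in FF-RPMI with DFBS and 2 nM LCV, exposed to antifolate (0–1 μM) for 96 h at 37 °C, and read by CellTiter-Blue fluorescence. IC50 was taken from dose–response curves relative to untreated cells. Protection arms added adenosine 60 μM, thymidine 10 μM, AICA 320 μM, or folic acid 200 nM. Means of 3–10 experiments.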

KB [3] = assay: Cytotoxicity against human KB cells expressing human RFC/FRalpha/PCFT after 96 hrs by CellTitre-Blue fluorescence assay; format: functional, cell-based; in short: as §1
KB [4] = assay: Cytotoxicity against human KB cells expressing human RFC/FRalpha/PCFT after 96 hrs by CellTitre-Blue fluorescence assay in presence of adenosine; format: functional, cell-based; in short: as §1
[5] = target: Folate receptor alpha (Homo sapiens) (UniProt P15328); assay: Displacement of [3H]folic acid from human FRalpha expressed in chinese hamster RT16 cells after 15 mins by scintillation counting analysis; format: cell-based
In short: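 FRα-expressing RT16 CHO cells (~1.5 × 10^6) were grown as monolayers. Bound folates were stripped with ice-cold acetate buffer (pH 3.5), then neutralised with HEPES-buffered saline (pH 7.4). Cells were then competed with [3H]folic acid against graded unlabelled ligand. Bound label read by scintillation, normalised to Folin-phenol protein (pmol/mg). Relative affinity = inverse molar ratio for 50% displacement, folic acid set at 1. Three experiments.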

KB [6] = assay: Cell cycle arrest in human KB cells after 48 hrs by propidium iodide staining-based flow cytometry; format: functional
In short: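 KB cells exposed to 1 μM drug for 48 h in FF-RPMI with 10% DFBS and 2 nM LCV, harvested by trypsin and fixed in ice-cold ethanol. Stained with 50 μg/mL PI plus 100 μg/mL RNase for at least 20 min at room temperature in the dark. Flow cytometry counted at least 10 000 events. G1/G0, S, G2/M and sub-G1 fractions were fitted by Watson Pragmatic model.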

Folate receptor alpha (Homo sapiens), sequence (P15328 25-234 limits assumed): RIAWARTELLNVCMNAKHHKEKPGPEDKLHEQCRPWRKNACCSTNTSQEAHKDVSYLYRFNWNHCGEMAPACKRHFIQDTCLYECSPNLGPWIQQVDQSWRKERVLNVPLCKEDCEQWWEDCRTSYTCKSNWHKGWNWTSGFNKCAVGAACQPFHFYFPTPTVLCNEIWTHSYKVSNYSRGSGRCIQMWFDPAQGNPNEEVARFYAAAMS

inhibition [1]: > 90% | Activity [5]: Active
SMILES: Nc1nc2[nH]cc(CCCCc3ccc(C(=O)N[C@@H](CCC(=O)O)C(=O)O)cc3)c2c(=O)[nH]1
IC50 (KB [2]): 700 nM | IC50 (KB [3]): 12.7 nM | Activity (KB [4]): inactive | Activity (KB [6]): Active
